Laboratory results taken from ChEMBL document CHEMBL5030534, “Discovery of Novel Anti-Breast-Cancer Inhibitors by Synergistically Antagonizing Microtubule Polymerization and Aryl Hydrocarbon Receptor Expression” (J Med Chem, 2021).
Active and inactive are the calls of the source. No cut-off for these calls is given here.

What was measured:
[1] = Toxicity in BALB/c mouse xenografted with human MCF7 cells assessed as change in body weight at 0.5 to 1 mg/kg, iv administered every 2 days for 21 days; format: organism-based; details: in vivo, 504 h, dose 0.5-1 mg/kg, time 21 day
In short: (§1)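 Nude mice given 6 × 10⁶ MCF-7 cells subcutaneously on right flank; after 7 days randomized, eight per group. iv dosing every 2 days at 0.5 or 1 mg/kg; vehicle 10% DMSO/5% Tween 80/85% saline; paclitaxel 10 mg/kg and CA-4 20 mg/kg references. Body weight every 2 days; killed after 21 days; organs fixed, paraffin-sectioned, H&E stained.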

[2] = Antiproliferative activity against human MCF7/ADR cells assessed as reduction in cell viability incubated for 48 hrs by MTT assay; format: functional, cell-based; details: MCF7, 48 h
In short: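 Cells seeded at 5 × 10³ per well, incubated overnight, then exposed to a range of compound concentrations for 48 h. MTT added for 4 h, medium replaced with DMSO, absorbance read at 570 nm. Three independent runs.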

[3] = test system: MCF7; assay: Cell cycle arrest in human MCF7 cells assessed as decrease in Cdc2 protein expression; format: functional, cell-based; details: dose 1-4 nM
In short: (§2)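 MCF-7 seeded 4 × 10⁵ per well for 24 h, then DMSO or compound at 1, 2, 4 nM for 24 h. Lysates protein-normalized to 3 mg/mL by BCA, resolved on 4–20% SDS-PAGE and immunoblotted. Bands quantified relative to β-actin (cell-cycle proteins) or GAPDH (apoptosis proteins); n = 3.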

[4] = test system: MCF7; assay: Induction of apoptosis in human MCF7 cells assessed as viable cells at 2 nM measured after 24 hrs by Annexin V-FITC and PI staining based flow cytometry assay (reference value: 96.8%); format: functional; details: read-out: Activity
[5] = test system: MCF7; assay: Induction of apoptosis in human MCF7 cells assessed as necrotic cells at 2 nM measured after 24 hrs in presence of DMBA by Annexin V-FITC and PI staining based flow cytometry assay (reference value: 0.9%); format: functional
[6] = test system: MCF7; assay: Cell cycle arrest in human MCF7 cells assessed as increase in Cyclin B1 protein expression; details: dose 1-4 nM
[7] = test system: MCF7; assay: Induction of apoptosis in human MCF7 cells assessed as early apoptotic cells at 2 nM measured after 24 hrs in presence of DMBA by Annexin V-FITC and PI staining based flow cytometry assay (reference value: 1%); format: functional
[8] = test system: MCF7; assay: Cell cycle arrest in human MCF7 cells assessed as accumulation of cells at G2/M phase at 0.5 to 2 nM measured after 24 hrs by propidium iodide staining based flow cytometric analysis relative to control; format: functional; details: dose 0.5-2 nM
In short: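 MCF-7 seeded 4 × 10⁵ per well for 24 h, treated with DMSO or 0.5, 1, 2 nM. Fixed in 75% ethanol at −20 °C for 12 h, stained with PI by cell-cycle kit, analysed by flow cytometry. Three runs.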

[9] = biological target: Tubulin (Homo sapiens) (UniProt P68371+Q9H4B7+P0DPH7+P68366+Q13509+Q71U36+P04350+Q3ZCM7+P07437+P68363+Q9BQE3+Q6PEY2+Q13885+Q9BVA1+Q9BUF5); assay: Induction of microtubule depolymerization in human MCF7 cells at 10 uM measured every 5 mins for 60 mins by spectrophotometric method; format: cell-based
In short: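 Purified tubulin at 2 mg/mL in PEM buffer preincubated on ice with compound or DMSO. PEG added to a final 3 mg/mL, then polymerization followed at 37 °C by absorbance at 350 nm every 5 min for 60 min.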

[10] = test system: MCF7; assay: Induction of apoptosis in human MCF7 cells assessed as viable cells at 2 nM measured after 24 hrs in presence of DMBA by Annexin V-FITC and PI staining based flow cytometry assay (reference value: 96.5%); format: functional; details: read-out: Activity
[11] = test system: MCF7; assay: Induction of apoptosis in human MCF7 cells assessed as late apoptotic cells at 2 nM measured after 24 hrs by Annexin V-FITC and PI staining based flow cytometry assay (reference value: 2.06%); format: functional
[12] = test system: L02; assay: Antiproliferative activity against human L-O2 cells assessed as reduction in cell viability incubated for 48 hrs by MTT assay; format: cell-based; details: L02, 48 h
In short: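 Cells seeded at 5 × 10³ per well, incubated overnight, then exposed to a range of compound concentrations for 48 h. MTT added for 4 h, medium replaced with DMSO, absorbance read at 570 nm. MCF-7, L-O2 grown in DMEM; MCF-10A, MCF-7/ADR in RPMI 1640. Three independent runs.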

[13] = test system: MCF7; assay: Antitumor activity against human MCF7 cells xenografted in BALB/c nude mouse assessed as increase in apoptotic cells at 1 mg/kg, iv administered every 2 days for 21 days by TUNEL staining based assay; format: functional, organism-based; details: time 21.0 day
In short: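 Same subcutaneous MCF-7 nude-mouse xenografts dosed iv every 2 days for 21 days. Tumors then fixed, paraffin-embedded and sectioned. Apoptotic cells detected by TUNEL fluorescent staining with DNA counterstain; microvessel density measured by anti-CD31 immunohistochemistry.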

[14] = test system: MCF7; assay: Induction of apoptosis in human MCF7 cells assessed as increase in Bad protein expression at 1 to 4 nM; format: functional, cell-based; details: dose 1-4 nM; in short: as §2
[15] = test system: MCF7; assay: Induction of apoptosis in human MCF7 cells assessed as late apoptotic cells at 1 nM measured after 24 hrs by Annexin V-FITC and PI staining based flow cytometry assay (reference value: 2.06%); format: functional
[16] = Toxicity in BALB/c nude mouse xenografted with human MCF7 cells assessed as effect on spleen at 0.5 to 1 mg/kg, iv administered every 2 days for 21 days by H and E staining based assay; format: organism-based; details: in vivo, 504 h, dose 0.5-1 mg/kg, time 21 day; in short: as §1
[17] = Toxicity in BALB/c nude mouse xenografted with human MCF7 cells assessed as effect on kidney at 0.5 to 1 mg/kg, iv administered every 2 days for 21 days by H and E staining based assay; format: organism-based; details: in vivo, 504 h, dose 0.5-1 mg/kg, time 21 day; in short: as §1
[18] = test system: MCF7; assay: Induction of apoptosis in human MCF7 cells assessed as increase in Bax protein expression at 1 to 4 nM; format: functional, cell-based; details: dose 1-4 nM; in short: as §2
[19] = test system: MCF7; assay: Induction of apoptosis in human MCF7 cells assessed as necrotic cells at 2 nM measured after 24 hrs by Annexin V-FITC and PI staining based flow cytometry assay (reference value: 0.28%); format: functional
[20] = Toxicity in BALB/c nude mouse xenografted with human MCF7 cells assessed as effect on lung at 0.5 to 1 mg/kg, iv administered every 2 days for 21 days by H and E staining based assay; format: organism-based; details: in vivo, 504 h, dose 0.5-1 mg/kg, time 21 day; in short: as §1
[21] = test system: MCF7; assay: Induction of apoptosis in human MCF7 cells assessed as necrotic cells at 1 nM measured after 24 hrs by Annexin V-FITC and PI staining based flow cytometry assay (reference value: 0.28%); format: functional
[22] = test system: MCF7; assay: Induction of apoptosis in human MCF7 cells assessed as increase in PARP protein expression at 1 to 4 nM; format: functional, cell-based; details: dose 1-4 nM; in short: as §2
[23] = test system: MCF7; assay: Antiproliferative activity against human MCF7 cells assessed as cell growth inhibition at 2 nM in presence of DMBA; format: functional, cell-based

Activity [9]: Active
SMILES: Cc1nc(N(C)c2ccc3c(c2)cc(C)n3C)c2ccccc2n1
Activity [1]: Non-Toxic
IC50 [2]: 0.9 nM
Activity [3]: Dose-Dependent Effect
viability at 0.002 µM [4]: 38.3%
Activity [5]: 5.6%
Activity [6]: Dose-Dependent Effect
Activity [7]: 5%
Activity [8]: 46.87%
viability at 0.002 µM [10]: 67.5%
Activity [11]: 45.1%
IC50 [12]: 4.6 nM
Activity [13]: Active
Activity [14]: Active
Activity [15]: 28.6%
Activity [16]: Non-Toxic
Activity [17]: Non-Toxic
Activity [18]: Active
Activity [19]: 4.51%
Activity [20]: Non-Toxic
Activity [21]: 3.27%
Activity [22]: Active
Activity [23]: Active
